Test results published in ChEMBL document CHEMBL1131577, “Auxiliary agents for the peroral administration of peptide and protein drugs: synthesis and evaluation of novel pepstatin analogues” (J Med Chem, 1998).

target: Pepsin A (Homo sapiens, UniProt P0DJD9); assay: Inhibitory activity against pepsin as oxidation of o-phenylenediamine by Horse radish peroxidase (Pepsin sensitive)
Summary of the method: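 Pepsin (1 mg, 40 units, per mL of 0.05 N HCl, freshly prepared) mixed with test compound serially diluted 1:2 in DMSO, then 37.5 µg horseradish peroxidase in 0.05 N HCl added; incubated 2 h at 37 °C, then diluted 1:2 in 0.05 N HCl. Residual peroxidase oxidation of o-phenylenediamine (phosphate buffer pH 6.5, H2O2) ran 10 min at room temperature, read at 492 nm. Pepstatin dilutions served as reference.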

Pepsin A, sequence (P0DJD9 whole entry): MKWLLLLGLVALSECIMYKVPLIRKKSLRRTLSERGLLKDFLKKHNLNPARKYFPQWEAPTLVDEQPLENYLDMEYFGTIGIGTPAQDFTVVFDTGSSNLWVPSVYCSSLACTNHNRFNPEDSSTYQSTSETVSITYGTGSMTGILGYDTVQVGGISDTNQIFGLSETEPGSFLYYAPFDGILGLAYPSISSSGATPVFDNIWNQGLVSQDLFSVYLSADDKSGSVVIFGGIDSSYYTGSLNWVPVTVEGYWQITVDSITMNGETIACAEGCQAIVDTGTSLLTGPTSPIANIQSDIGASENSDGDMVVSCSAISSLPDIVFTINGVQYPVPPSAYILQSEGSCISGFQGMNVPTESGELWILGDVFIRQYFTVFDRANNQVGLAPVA

| Compound | IC50 |
| --- | --- |
| CCCCC(O)[C@@H](NC(=O)[C@@H](NC(=O)[C@@H](NC(=O)OC(C)(C)C)C(C)C)C(C)C)[C@@H](C)CC (stereo not given in full) | 33000 nM |
| CCCCCCCCC(O)[C@H](CCC)NC(=O)[C@@H](NC(=O)[C@@H](NC(=O)OC(C)(C)C)C(C)C)C(C)C (stereo not given in full) | 1070 nM |
| CCCCCCCCC(O)[C@@H](NC(=O)[C@@H](NC(=O)[C@@H](NC(=O)OC(C)(C)C)C(C)C)C(C)C)[C@@H](C)CC (stereo not given in full) | 15000 nM |
| CCCCCCC(O)[C@H](CCC)NC(=O)[C@@H](NC(=O)[C@@H](NC(=O)OC(C)(C)C)C(C)C)C(C)C (stereo not given in full) | 700 nM |
| CCCCC(O)[C@H](CC(C)C)NC(=O)[C@@H](NC(=O)[C@@H](NC(=O)OC(C)(C)C)C(C)C)C(C)C (stereo not given in full) | 1240 nM |
| CCCCCCC(O)[C@H](CC(C)C)NC(=O)[C@@H](NC(=O)[C@@H](NC(=O)OC(C)(C)C)C(C)C)C(C)C (stereo not given in full) | 830 nM |

Second part, the compound after the results:

| IC50 | Compound |
| --- | --- |
| 790 nM | CCCCCCCCC(O)[C@H](CC(C)C)NC(=O)[C@@H](NC(=O)[C@@H](NC(=O)OC(C)(C)C)C(C)C)C(C)C (stereo not given in full) |
| 910 nM | CCCCC(O)[C@H](CCC)NC(=O)[C@@H](NC(=O)[C@@H](NC(=O)OC(C)(C)C)C(C)C)C(C)C (stereo not given in full) |
| 27000 nM | CCCCCCC(O)[C@@H](NC(=O)[C@@H](NC(=O)[C@@H](NC(=O)OC(C)(C)C)C(C)C)C(C)C)[C@@H](C)CC (stereo not given in full) |
| 59 nM | CC(C)CC(=O)N[C@H](C(=O)N[C@H](C(=O)N[C@@H](CC(C)C)[C@@H](O)CC(=O)N[C@@H](C)C(=O)N[C@@H](CC(C)C)[C@@H](O)CC(=O)O)C(C)C)C(C)C [PEPSTATIN] |
